# Assay results from ChEMBL document CHEMBL3217724, “Synthesis and evaluation of a series of benzothiophene acrylonitrile analogs as anticancer agents” (Medchemcomm, 2013).
# Activity calls are given as the source filed them. The rule behind the calls is not given here.
# How the values were obtained:
# PC-3 [1] = assay: Induction of beta tubulin stabilization in human PC3 cells at 10 nM after 24 hrs by DAPI-staining based immunofluorescence assay; assay type: cell-based
# Procedure, shortened: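 PC3 cells were treated for 24 hours with the test agent at 1, 10 or 100 nM, or with 10 nM docetaxel or vinblastine as stabilizing and destabilizing references. Cells were immunostained for beta-tubulin (green) with DAPI nuclear counterstain (blue) and the microtubule staining pattern imaged.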
# LLC-PK1 [2] = assay: Resistance factor, ratio of GI50 for pig LLC-PK1 cells expressing MDR1 to GI50 for pig LLC-PK1 cells; set-up: species or system Sus scrofa
# Procedure, shortened: (§1)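 Porcine epithelial L-MDR1 (P-gp expressing) cells and their non-expressing parent line were exposed to compound for 72 h. Viability was read with AlamarBlue dye and GI50 derived. P-gp expression was verified by Western blot with β-actin as loading control. The resistance ratio compares GI50 in MDR1 versus parent cells.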
# LLC-PK1 [3] = assay: Growth inhibition of pig LLC-PK1 cells expressing MDR1 by Alamar Blue assay; assay type: functional; conditions: Sus scrofa; procedure, shortened: as §1
# [4] = Growth inhibition of pig LLC-PK1 cells by Alamar Blue assay; assay type: cell-based, Sus scrofa
# Procedure, shortened: (§2)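 Cell viability was read with AlamarBlue dye in 96-well format and GI50 values derived, to assess P-gp effects. Cells were P-gp-expressing NCI/ADR-Res ovarian cancer cells and L-MDR1 porcine epithelial cells, each with its non-expressing parent line. P-gp expression was confirmed by Western blot with β-actin as loading control. Resistance is the GI50 in the P-gp line over the GI50 in the parent line.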
# OVCAR-8 = assay: Resistance factor, ratio of GI50 for P-gp expressing NCI-ADR-RES cells to GI50 for human OVCAR8 cells; assay type: functional; procedure, shortened: as §2
# [5] = Growth inhibition of P-gp expressing human NCI-ADR-RES cells by Alamar Blue assay; assay type: functional
# Procedure, shortened: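 72-h cytotoxicity in 96-well plates with AlamarBlue viability dye, giving GI50. Line 1 uses docetaxel-resistant PC3 prostate cells (PC3-DR), and line 2 uses NCI/ADR-Res ovarian cells. P-gp expression in both was confirmed by Western blot, with β-actin as the loading control.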
# [6] = Growth inhibition of human OVCAR8 cells by Alamar Blue assay; assay type: functional; conditions: OVCAR-8; procedure, shortened: as §2
# PC-3 [7] = assay: Resistance factor, ratio of GI50 for P-gp expressing docetaxel-resistant human PC3 cells to GI50 for human PC3 cells; assay type: functional
# Procedure, shortened: (§3)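 PC3 prostate cancer cells and docetaxel-resistant PC3-DR cells were exposed to drug for 72 hours in 96-well format. Viability was read with AlamarBlue dye and GI50 derived. Resistance is the GI50 in PC3-DR over the GI50 in parental PC3.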
# PC-3 [8] = assay: Growth inhibition of human PC3 cells after 72 hrs by Alamar Blue assay; assay type: functional; conditions: PC-3, 72 h; procedure, shortened: as §3
# PC-3 [9] = assay: cells; conditions: Homo sapiens, PC-3, 72 h
# [10] = Growth inhibition of human OVCAR8 cells; assay type: functional; conditions: OVCAR-8
# Procedure, shortened: (§4)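 NCI 60-human-cancer-cell-line panel, five-dose screen after a preliminary screen. GI50 is the molar concentration giving 50% growth inhibition.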
# [11] = Growth inhibition of human OVCAR4 cells; assay type: functional; conditions: OVCAR-4; procedure, shortened: as §4
# IGROV-1 = assay: Growth inhibition of human IGROV1 cells; assay type: functional; procedure, shortened: as §4
# [12] = Growth inhibition of human OVCAR3 cells; assay type: functional; conditions: OVCAR-3; procedure, shortened: as §4
# [13] = Growth inhibition of human UACC257 cells; assay type: functional; conditions: UACC-257
# Procedure, shortened: (§5)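 NCI 60-cell-line panel, five-dose screen; GI50 is the molar concentration giving 50% growth inhibition.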
# [14] = Growth inhibition of human UACC62 cells; assay type: functional; conditions: UACC-62; procedure, shortened: as §5
# SK-MEL-5 = assay: Growth inhibition of human SK-MEL-5 cells; assay type: functional; procedure, shortened: as §4
# SK-MEL-2 = assay: Growth inhibition of human SK-MEL-2 cells; assay type: functional; procedure, shortened: as §4
# SK-MEL-28 = assay: Growth inhibition of human SK-MEL-28 cells; assay type: functional; procedure, shortened: as §4
# M14 = assay: Growth inhibition of human M14 cells; assay type: functional; procedure, shortened: as §4
# MDA-MB-435 = assay: Growth inhibition of human MDA-MB-435 cells; assay type: functional; procedure, shortened: as §4
# Malme-3M = assay: Growth inhibition of human MALME-3M cells; assay type: functional; procedure, shortened: as §4
# U-251 = assay: Growth inhibition of human U251 cells; assay type: functional; procedure, shortened: as §5
# [15] = Growth inhibition of human LOXIMVI cells; assay type: functional; conditions: LOX IMVI; procedure, shortened: as §4
# SNB-75 = assay: Growth inhibition of human SNB75 cells; assay type: functional; procedure, shortened: as §5
# SNB-19 = assay: Growth inhibition of human SNB19 cells; assay type: functional; procedure, shortened: as §5
# [16] = Growth inhibition of human SF539 cells; assay type: functional; conditions: SF-539; procedure, shortened: as §4
# SW-620 = assay: Growth inhibition of human SW620 cells; assay type: functional; procedure, shortened: as §5
# SF-268 = assay: Growth inhibition of human SF268 cells; assay type: functional; procedure, shortened: as §4
# HT-29 = assay: Growth inhibition of human HT-29 cells; assay type: functional; procedure, shortened: as §4
# KM12 = assay: Growth inhibition of human KM12 cells; assay type: functional; procedure, shortened: as §4
# [17] = Growth inhibition of human HCT15 cells; assay type: functional; conditions: HCT-15; procedure, shortened: as §4
# [18] = Growth inhibition of human HCC2998 cells; assay type: functional; conditions: HCC 2998; procedure, shortened: as §4
# HCT-116 = assay: Growth inhibition of human HCT116 cells; assay type: functional; procedure, shortened: as §4
# COLO 205 = assay: Growth inhibition of human COLO205 cells; assay type: functional; procedure, shortened: as §4
# NCI-H460 = assay: Growth inhibition of human NCI-H460 cells; assay type: functional; procedure, shortened: as §4
# NCI-H322M = assay: Growth inhibition of human NCI-H322M cells; assay type: functional; procedure, shortened: as §4
# NCI-H226 = assay: Growth inhibition of human NCI-H226 cells; assay type: functional; procedure, shortened: as §4
# NCI-H23 = assay: Growth inhibition of human NCI-H23 cells; assay type: functional; procedure, shortened: as §4
# [19] = Growth inhibition of human HOP92 cells; assay type: functional; conditions: HOP-92; procedure, shortened: as §4
# HOP-62 = assay: Growth inhibition of human HOP62 cells; assay type: functional; procedure, shortened: as §4
# SR = assay: Growth inhibition of human SR cells; assay type: functional; procedure, shortened: as §5
# A549 = assay: Growth inhibition of human A549 cells; assay type: functional; procedure, shortened: as §4
# RPMI-8226 = assay: Growth inhibition of human RPMI8226 cells; assay type: functional; procedure, shortened: as §4
# K562 = assay: Growth inhibition of human K562 cells; assay type: functional; procedure, shortened: as §4
# [20] = Growth inhibition of human MOLT4 cells; assay type: functional; conditions: MOLT-4; procedure, shortened: as §4
# HL-60(TB) = assay: Growth inhibition of human HL-60(TB) cells; assay type: functional; procedure, shortened: as §4
# CCRF-CEM = assay: Growth inhibition of human CCRF-CEM cells; assay type: functional; procedure, shortened: as §4
# MDA-MB-468 = assay: Growth inhibition of human MDA-MB-468 cells; assay type: functional; procedure, shortened: as §4
# T47D = assay: Growth inhibition of human T47D cells; assay type: functional; procedure, shortened: as §5
# [21] = Growth inhibition of human Hs578T cells; assay type: functional; conditions: Hs-578T; procedure, shortened: as §4
# [22] = Growth inhibition of human BT549 cells; assay type: functional; conditions: BT-549; procedure, shortened: as §4
# MDA-MB-231 = assay: Growth inhibition of human MDA-MB-231 cells; assay type: functional; procedure, shortened: as §4
# DU-145 = assay: Growth inhibition of human DU145 cells; assay type: functional; procedure, shortened: as §4
# MCF7 = assay: Growth inhibition of human MCF7 cells; assay type: functional; procedure, shortened: as §4
# [23] = Growth inhibition of human UO31 cells; assay type: functional; conditions: UO-31; procedure, shortened: as §5
# PC-3 [24] = assay: Growth inhibition of human PC3 cells; assay type: functional; procedure, shortened: as §4
# TK-10 = assay: Growth inhibition of human TK10 cells; assay type: functional; procedure, shortened: as §5
# [25] = Growth inhibition of human RXF393 cells; assay type: functional; conditions: RXF 393; procedure, shortened: as §4
# SN12C = assay: Growth inhibition of human SN12C cells; assay type: functional; procedure, shortened: as §5
# ACHN = assay: Growth inhibition of human ACHN cells; assay type: functional; procedure, shortened: as §4
# CAKI-1 = assay: Growth inhibition of human Caki1 cells; assay type: functional; procedure, shortened: as §4
# A498 = assay: Growth inhibition of human A498 cells; assay type: functional; procedure, shortened: as §4
# SK-OV-3 = assay: Growth inhibition of human SKOV3 cells; assay type: functional; procedure, shortened: as §5
# 786-0 = assay: Growth inhibition of human 786-0 cells; assay type: functional; procedure, shortened: as §4
# [26] = Growth inhibition of human NCI-ADR-RES cells; assay type: functional; procedure, shortened: as §4
# [27] = Growth inhibition of human OVCAR5 cells; assay type: functional; conditions: OVCAR-5; procedure, shortened: as §4
smiles,measurement,setting,value
CC(=O)O[C@@]12CO[C@@H]1C[C@H](O)[C@@]1(C)C(=O)[C@H](O)C3=C(C)[C@@H](OC(=O)[C@H](O)[C@@H](NC(=O)OC(C)(C)C)c4ccccc4)C[C@@](O)([C@@H](OC(=O)c4ccccc4)[C@H]21)C3(C)C.O.O.O [DOCETAXEL],Activity,PC-3 [1],Active
same,RatioGI50,LLC-PK1 [2],627
same,GI50,LLC-PK1 [3],0.107 µM
same,GI50,[4],0.00017 µM
same,RatioGI50,OVCAR-8,392
same,GI50,[5],0.196 µM
same,GI50,[6],0.0005 µM
same,RatioGI50,PC-3 [7],22
same,GI50,PC-3 [8],0.0025 µM
same,GI50,PC-3 [9],0.054 µM
COc1cc(/C(C#N)=C\c2cc3ccccc3s2)cc(OC)c1OC,GI50,[10],< 0.01 µM
same,GI50,[11],< 0.01 µM
same,GI50,IGROV-1,< 0.01 µM
same,GI50,[12],< 0.01 µM
same,GI50,[13],> 0.1 µM
same,GI50,[14],< 0.01 µM
same,GI50,SK-MEL-5,< 0.01 µM
same,GI50,SK-MEL-2,< 0.01 µM
same,GI50,SK-MEL-28,< 0.01 µM
same,GI50,M14,< 0.01 µM
same,GI50,MDA-MB-435,< 0.01 µM
same,GI50,Malme-3M,< 0.01 µM
same,GI50,U-251,< 0.01 µM
same,GI50,[15],< 0.01 µM
same,GI50,SNB-75,< 0.01 µM
same,GI50,SNB-19,0.0391 µM
same,GI50,[16],< 0.01 µM
same,GI50,SW-620,< 0.01 µM
same,GI50,SF-268,< 0.01 µM
same,GI50,HT-29,< 0.01 µM
same,GI50,KM12,< 0.01 µM
same,GI50,[17],< 0.01 µM
same,GI50,[18],0.0192 µM
same,GI50,HCT-116,< 0.01 µM
same,GI50,COLO 205,< 0.01 µM
same,GI50,NCI-H460,< 0.01 µM
same,GI50,NCI-H322M,0.0183 µM
same,GI50,NCI-H226,0.0179 µM
same,GI50,NCI-H23,< 0.01 µM
same,GI50,[19],< 0.01 µM
same,GI50,HOP-62,< 0.01 µM
same,GI50,SR,< 0.01 µM
same,GI50,A549,< 0.01 µM
same,GI50,RPMI-8226,< 0.01 µM
same,GI50,K562,< 0.01 µM
same,GI50,[20],< 0.01 µM
same,GI50,HL-60(TB),< 0.01 µM
same,GI50,CCRF-CEM,< 0.01 µM
same,GI50,MDA-MB-468,< 0.01 µM
same,GI50,T47D,> 0.1 µM
same,GI50,[21],< 0.01 µM
same,GI50,[22],< 0.01 µM
same,GI50,MDA-MB-231,< 0.01 µM
same,GI50,DU-145,< 0.01 µM
same,GI50,MCF7,< 0.01 µM
same,GI50,[23],< 0.01 µM
same,GI50,PC-3 [24],< 0.01 µM
same,GI50,TK-10,> 0.1 µM
same,GI50,[25],< 0.01 µM
same,GI50,SN12C,< 0.01 µM
same,GI50,ACHN,< 0.01 µM
same,GI50,CAKI-1,0.0378 µM
same,GI50,A498,< 0.01 µM
same,GI50,SK-OV-3,< 0.01 µM
same,GI50,786-0,< 0.01 µM
same,GI50,[26],< 0.01 µM
same,GI50,[27],< 0.01 µM
